Data reported in ChEMBL document CHEMBL2157870 (J Med Chem, 2012).
≈ marks a conversion by molar mass, not a printed value.

Assays:
[1] = tested on: Plasmodium falciparum; experiment: Antimalarial activity against Plasmodium falciparum 3D7 after 72 hrs by MSF assay; assay type: functional, organism-based; details: 3D7, 72 h
[2] = tested on: Plasmodium falciparum; experiment: Antimalarial activity against Plasmodium falciparum K1 after 72 hrs by MSF assay; assay type: functional, organism-based; details: K1, 72 h
[3] = Permeability of the compound at 10 uM at pH 7.4 by PAMPA; assay type: ADME; details: pH 7.4, 10 µM
Method in brief: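 PAMPA: diluted compound in system solution buffer at pH 7.4 was placed in the donor well over a GIT-lipid-painted membrane, with acceptor solution buffer in the acceptor well. The sandwich was stirred for 30 min with the aqueous boundary layer set to 40 μm. Triplicate.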

[4] = Solubility of the compound in PBS at 10 mM after 18 hrs by UV spectroscopic analysis; assay type: physicochemical
[5] = tested on: Mus musculus; experiment: Cmax in CD1 mouse at 20 mg/kg, po; assay type: ADME, organism-based; design: dose 20 mg/kg, route oral; details: in vivo
Method in brief: (§1)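 Female CD-1 mice, 8 weeks old, were given a single oral gavage dose as a suspension in 0.5% methylcellulose in sterile water. Blood was taken from three mice per time point (5 min–24 hr) into K3EDTA and processed to plasma. After acetonitrile protein precipitation, samples were analysed by LC-MS/MS with a warfarin internal standard. Noncompartmental analysis used linear-up/log-down trapezoidal AUC and at least three non-zero concentrations after Tmax.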

[6] = tested on: Mus musculus; experiment: Cmax in CD1 mouse at 200 mg/kg, po; assay type: ADME, organism-based; design: dose 200 mg/kg, route oral; details: in vivo; method in brief: as §1
[7] = tested on: Mus musculus; experiment: Tmax in CD1 mouse at 20 mg/kg, po; assay type: ADME, organism-based; design: dose 20 mg/kg, route oral; details: in vivo; method in brief: as §1
[8] = tested on: Mus musculus; experiment: Tmax in CD1 mouse at 200 mg/kg, po; assay type: ADME, organism-based; design: dose 200 mg/kg, route oral; details: in vivo; method in brief: as §1
[9] = tested on: Mus musculus; experiment: AUC (0 to infinity) in CD1 mouse at 20 mg/kg, po; assay type: ADME, organism-based, Plasma; design: time infinity, dose 20 mg/kg, route oral; details: in vivo; method in brief: as §1
[10] = tested on: Mus musculus; experiment: AUC (0 to infinity) in CD1 mouse at 200 mg/kg, po; assay type: ADME, organism-based, Plasma; design: time infinity, dose 200 mg/kg, route oral; details: in vivo; method in brief: as §1
[11] = (§2) Apparent volume of distribution during terminal phase in CD1 mouse at 20 mg/kg, po; assay type: ADME, organism-based; design: dose 20 mg/kg, route oral; details: CD1, mouse, in vivo, read-out: Vz/F; method in brief: as §1
[12] = Apparent volume of distribution during terminal phase in CD1 mouse at 200 mg/kg, po; assay type: ADME, organism-based; design: dose 200 mg/kg, route oral; details: in vivo, read-out: Vz/F; method in brief: as §1
[13] = tested on: HEK293; experiment: Cytotoxicity against human HEK293 cells at 25 uM after 72 hrs by celltiter-glo assay; assay type: cell-based; details: hek293, 72 h
[14] = tested on: HepG2; experiment: Cytotoxicity against human HepG2 cells at 25 uM after 72 hrs by celltiter-glo assay; assay type: cell-based; details: hepg2, 72 h
[15] = tested on: Raji; experiment: Cytotoxicity against human Raji cells at 25 uM after 72 hrs by celltiter-glo assay; assay type: cell-based
[16] = tested on: BJ; experiment: Cytotoxicity against human BJ cells at 25 uM after 72 hrs by celltiter-glo assay; assay type: cell-based
[17] = target: T1, CYP2D6 (Homo sapiens, UniProt P10635); experiment: Inhibition of CYP2D6 in human liver microsomes at 1 uM after 20 mins by LC-MS/MS analysis relative to control; values are per cent of control
T1 sequence (P10635 whole entry): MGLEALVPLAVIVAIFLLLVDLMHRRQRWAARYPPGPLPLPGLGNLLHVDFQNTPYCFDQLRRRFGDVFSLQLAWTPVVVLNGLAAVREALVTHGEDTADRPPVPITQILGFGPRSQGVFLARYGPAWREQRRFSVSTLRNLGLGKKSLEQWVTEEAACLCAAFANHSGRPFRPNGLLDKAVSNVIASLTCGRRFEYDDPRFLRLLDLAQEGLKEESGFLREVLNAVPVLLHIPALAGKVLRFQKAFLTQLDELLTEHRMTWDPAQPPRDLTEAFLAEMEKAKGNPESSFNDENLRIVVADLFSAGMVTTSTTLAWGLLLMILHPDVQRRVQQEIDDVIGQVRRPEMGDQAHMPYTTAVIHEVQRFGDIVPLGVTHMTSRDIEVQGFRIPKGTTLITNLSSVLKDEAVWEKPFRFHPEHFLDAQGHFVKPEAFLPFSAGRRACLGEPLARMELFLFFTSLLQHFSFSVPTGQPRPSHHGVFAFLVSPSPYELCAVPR

[18] = target: T1, CYP2D6; experiment: Inhibition of CYP2D6 in human liver microsomes at 10 uM after 20 mins by LC-MS/MS analysis relative to control; values are per cent of control
[19] = target: Voltage-gated inwardly rectifying potassium channel KCNH2 (Homo sapiens, UniProt Q12809); experiment: Inhibition of human ERG by patch clamp assay
Sequence of Voltage-gated inwardly rectifying potassium channel KCNH2 (Q12809 whole entry): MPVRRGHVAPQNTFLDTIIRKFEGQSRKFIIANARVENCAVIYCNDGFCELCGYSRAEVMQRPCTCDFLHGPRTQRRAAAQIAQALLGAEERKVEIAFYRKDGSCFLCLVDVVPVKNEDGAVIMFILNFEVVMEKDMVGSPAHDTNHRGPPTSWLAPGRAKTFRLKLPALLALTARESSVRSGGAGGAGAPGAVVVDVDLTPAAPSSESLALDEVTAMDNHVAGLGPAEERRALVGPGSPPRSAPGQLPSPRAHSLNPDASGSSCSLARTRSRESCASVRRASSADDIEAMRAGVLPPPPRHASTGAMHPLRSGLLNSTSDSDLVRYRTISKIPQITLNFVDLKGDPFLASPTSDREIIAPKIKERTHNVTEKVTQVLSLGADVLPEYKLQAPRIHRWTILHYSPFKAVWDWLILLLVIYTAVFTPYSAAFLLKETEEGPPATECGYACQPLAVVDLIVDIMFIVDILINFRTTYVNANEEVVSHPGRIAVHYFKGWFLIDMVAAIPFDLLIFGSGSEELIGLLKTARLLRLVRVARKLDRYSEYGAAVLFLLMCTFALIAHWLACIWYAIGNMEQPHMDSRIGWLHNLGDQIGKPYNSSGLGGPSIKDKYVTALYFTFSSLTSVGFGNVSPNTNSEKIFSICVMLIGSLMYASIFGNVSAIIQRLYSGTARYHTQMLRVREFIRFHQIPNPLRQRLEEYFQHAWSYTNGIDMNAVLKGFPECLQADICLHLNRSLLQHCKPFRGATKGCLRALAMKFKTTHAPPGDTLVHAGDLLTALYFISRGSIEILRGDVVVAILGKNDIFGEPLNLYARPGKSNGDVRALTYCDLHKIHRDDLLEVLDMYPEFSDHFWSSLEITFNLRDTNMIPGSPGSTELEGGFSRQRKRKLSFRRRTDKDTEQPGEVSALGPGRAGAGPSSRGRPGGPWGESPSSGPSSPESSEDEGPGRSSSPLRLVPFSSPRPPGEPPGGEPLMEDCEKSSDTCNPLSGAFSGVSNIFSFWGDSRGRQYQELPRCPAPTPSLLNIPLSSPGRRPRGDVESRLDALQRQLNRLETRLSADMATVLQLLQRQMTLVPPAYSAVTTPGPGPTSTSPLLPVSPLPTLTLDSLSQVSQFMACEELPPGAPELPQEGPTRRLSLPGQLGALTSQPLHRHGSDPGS

[20] = target: T2, ATP-sensitive inward rectifier potassium channel 11 (Homo sapiens, UniProt Q14654); experiment: Inhibition of Kir6.2 by patch clamp assay
T2 sequence (Q14654 whole entry): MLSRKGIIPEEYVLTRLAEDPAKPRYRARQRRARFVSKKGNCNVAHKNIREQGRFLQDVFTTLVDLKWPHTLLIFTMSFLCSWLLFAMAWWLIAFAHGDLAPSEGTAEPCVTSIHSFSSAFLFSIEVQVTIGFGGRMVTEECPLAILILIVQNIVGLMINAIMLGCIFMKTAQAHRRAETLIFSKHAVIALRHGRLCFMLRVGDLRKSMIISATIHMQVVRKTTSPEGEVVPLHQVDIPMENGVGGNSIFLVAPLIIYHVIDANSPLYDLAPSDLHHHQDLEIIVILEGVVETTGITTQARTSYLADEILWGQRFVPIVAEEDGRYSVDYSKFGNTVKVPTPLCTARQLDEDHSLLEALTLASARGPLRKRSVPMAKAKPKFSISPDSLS

[21] = Intrinsic clearance in human liver microsomes at 2 mM; assay type: ADME, Microsome; details: read-out: CLH
[22] = tested on: Mus musculus; experiment: Cmax in CD1 mouse at 500 mg/kg, po; assay type: ADME, organism-based; design: dose 500 mg/kg, route oral; details: in vivo; method in brief: as §1
[23] = tested on: Mus musculus; experiment: Tmax in CD1 mouse at 500 mg/kg, po; assay type: ADME, organism-based; design: dose 500 mg/kg, route oral; details: in vivo; method in brief: as §1
[24] = tested on: Mus musculus; experiment: AUC (0 to infinity) in CD1 mouse at 500 mg/kg, po; assay type: ADME, organism-based, Plasma; design: time infinity, dose 500 mg/kg, route oral; details: in vivo; method in brief: as §1
[25] = tested on: Mus musculus; experiment: (§3) Apparent volume of distribution during terminal phase in CD1 mouse at 500 mg/kg, po; assay type: ADME, organism-based; design: dose 500 mg/kg, route oral; details: mouse, in vivo; method in brief: as §1
[26] = Intrinsic clearance in […] mouse liver microsomes at 2 mM; assay type: ADME, Microsome; details: read-out: CLH
[27] = tested on: Plasmodium berghei; experiment: Antimalarial activity against Plasmodium berghei NK-65 infected in ICR mouse assessed as parasitemia level at 100 mg/kg, po administered day 3, 4 and 5 post infection measured on day 6 by Geimsa staining; assay type: functional
Method in brief: (§4)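 Female Swiss outbred ICR mice, 15–20 g, given 1 X 10^6 P. berghei NK-65 infected red cells from donor mice in plasma at day 0 (modified Thompson's test). Patent infection confirmed by tail blood smear on day 3. Oral single daily doses in 0.5% HEC on days 3, 4, 5. Vehicle controls. Survival recorded daily to day 30. Parasitemia from Giemsa thin films on days 3, 6, 13, 20, 27, counting ≥1000 cells.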

[28] = tested on: Mus musculus; experiment: as §2; assay type: ADME, organism-based; design: dose 20 mg/kg, route oral; details: mouse, in vivo; method in brief: as §1
[29] = as §3; assay type: ADME, organism-based; design: dose 500 mg/kg, route oral; details: CD1, mouse, in vivo, read-out: Vz/F; method in brief: as §1
[30] = tested on: Plasmodium berghei; experiment: Antimalarial activity against Plasmodium berghei NK-65 infected in ICR mouse assessed as parasitemia level at 200 mg/kg, po administered day 3, 4 and 5 post infection measured on day 6 by Geimsa staining; assay type: functional; method in brief: as §4
[31] = tested on: Plasmodium berghei; experiment: Antimalarial activity against Plasmodium berghei NK-65 infected in ICR mouse assessed as parasitemia level at 200 mg/kg, po administered day 3, 4 and 5 post infection measured on day 13 by Geimsa staining; assay type: functional; method in brief: as §4
[32] = tested on: Plasmodium berghei; experiment: Antimalarial activity against Plasmodium berghei NK-65 infected in ICR mouse assessed as parasitemia level at 200 mg/kg, po administered day 3, 4 and 5 post infection measured on day 20 by Geimsa staining; assay type: functional; method in brief: as §4
[33] = tested on: Plasmodium berghei; experiment: Antimalarial activity against Plasmodium berghei NK-65 infected in ICR mouse assessed as survival rate at 100 mg/kg, po administered day 3, 4 and 5 post infection; assay type: functional; method in brief: as §4

| SMILES | EC50 [1] [nM] | EC90 [1] [nM] | EC50 [2] [nM] | EC90 [2] [nM] | permeability ([3]; BLD = below limit of detection) | solubility at 18 h, 10000 µM [4] [µM] | Cmax [5] [nM] | Cmax [6] [nM] | Tmax [7] [min] | Tmax [8] [min] | AUC [9] [µM·h] | AUC [10] [µM·h] | Vd/F [12] [L/kg] | Activity [13] | Activity [14] | Activity [15] | Activity [16] | % activity remaining at 20 min, 1 µM [17] [%] | % activity remaining at 20 min, 10 µM [18] [%] | IC50 [20] [nM] | further results |
| --- | --- | --- | --- | --- | --- | --- | --- | --- | --- | --- | --- | --- | --- | --- | --- | --- | --- | --- | --- | --- | --- |
| O=C(CCc1ccccc1)c1cc(F)ccc1OCC(O)CN1CCC(c2ccccc2)CC1 (configuration not stated) | 1330 | 2200 | 260 | 420 | BLD | 0.2 (≈ 0.0923 µg/mL) | 434 | 481 | 60 | 60 | 1.6 | 3.75 | 982 | Non-toxic | Non-toxic | Non-toxic | Non-toxic | 73 | 34 |  | Vd/F [11]: 224 L/kg |
| Cc1ccc(N2CCN(CC(O)COc3ccccc3C(=O)CCc3ccccc3)CC2)cc1 (configuration not stated) |  | 1300 |  | 640 | BLD | 2.2 (≈ 1.01 µg/mL) | 302 | 866 | 480 | 30 |  | 6.49 | 272 | Non-toxic | Non-toxic | Non-toxic | Non-toxic | 92 | 71 | > 5000 | IC50 [19]: 4310 nM; CLint scaled [21]: 38 mL/min/kg |
| O=C(CCc1ccc(F)cc1)c1ccccc1OCC(O)CN1CCN(C(c2ccccc2)c2ccccc2)CC1 (configuration not stated) | 160 | 450 | 100 | 210 | BLD | 0.6 (≈ 0.332 µg/mL) | 92.4 | 1140 | 30 | 60 | 0.298 | 5.67 | 288 | Non-toxic | Non-toxic | Non-toxic | Non-toxic | 83 | 76 |  | Cmax [22]: 861 nM; Tmax [23]: 30 min; AUC [24]: 4.08 µM·h; Vd/F [11]: 370 L/kg; Vz/F [25]: 1758 L/kg |
| O=C(CCc1ccccc1)c1cc(F)ccc1OCC(O)CN1CCN(C(c2ccccc2)c2ccccc2)CC1 (configuration not stated) |  | 660 |  | 310 |  | 0.2 (≈ 0.111 µg/mL) | 98.7 | 908 | 60 | 60 |  | 6.17 | 276 | Non-toxic | Non-toxic | Non-toxic | Non-toxic |  |  | > 5000 | permeability [3]: 0.8 ×10⁻⁶ cm/s; CLint scaled [26]: 34 mL/min/kg |
| O=C(CCc1ccccc1)c1ccccc1OCC(O)CN1CCC(c2ccccc2)CC1 (configuration not stated) |  | 750 |  | 240 |  | 7.3 (≈ 3.24 µg/mL) | 69.6 | 1620 | 18 | 30 | 0.224 | 6.8 | 278 | Non-toxic | Non-toxic | Non-toxic | Non-toxic | 78 | 31 | > 5000 | Activity [27]: 33.3%; permeability [3]: 490 ×10⁻⁶ cm/s; Cmax [22]: 1750 nM; Tmax [23]: 30 min; AUC [24]: 15.3 µM·h; Vz/F [28]: 1093.3 L/kg; Vd/F [29]: 623 L/kg; Activity [30]: 44.5%; Activity [31]: 28.4%; Activity [32]: 50.4%; MST [33]: 9 days |
